The text below walks through data of PMC7115568 (European Journal of Medicinal Chemistry, 2014).

SMILES strings stand for the structures. “Also recorded” adds a separate entry of the source.

The test system of one data set is Tritrichomonas foetus. Briefly: In vitro protozoal parasite susceptibility assay. Type of data set: cell-based. To be noted: Tritrichomonas foetus, 24 h, read-out: Average % inhibition at 50 μM (Tritrichomonas foetus). In short, it runs like this:
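T. foetus strain D1 was screened in TYM Diamond's medium. Test compound was dissolved in DMSO and diluted into the medium. After 24 h exposure, parasites were counted with a hemacytometer.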

Data set [1] in a line: In vitro cytotoxic studies. It counts as cell-based, human. To be noted: human, PC-3 prostate cancer cells. In short, it runs like this:
(§1)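 PC-3 cells grown in DMEM with 10% FBS and plated in 96-well format. They were exposed to test compound over 20 μM–0.001 μM for 72 h. MTT was then added (stock 5 mg/ml in PBS) for 4 h. Plates were spun, supernatant removed and formazan dissolved in DMSO with 30 min shaking. A550 was read and percentage inhibition calculated.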

Data set [2] deals with human prostate (PC-3) cancer cell line. The experiment in a line: In vitro cytotoxic studies. Type of data set: cell-based. Particulars: PC-3 cells; tested at 0.2, 2.0 and 20 μM. The gist of the method: as §1

In general, inhibition refers to the drop in the measured response relative to a control, in per cent. Turning to `O=C1C(=O)N(CC#CCN2CCN(c3ccnc4cc(Cl)ccc34)CC2)c2ccc(F)cc21` [Compound 7b, 1-{4-[4-(7-Chloro-quinolin-4-yl)-piperazin-1-yl]-but-2-ynyl}-5-fluoro-1H-indole-2,3-dione], the inhibition at 50 µM in the data set with Tritrichomonas foetus was 100%. Moreover, in data set [1], the cytotoxicity at 72 h, 0.2 µM worked out at 2.1%; the cytotoxicity at 72 h, 2 µM is 5%; the cytotoxicity at 72 h, 20 µM came to 3%. For the same compound, in data set [2], the “Cytotoxicity against PC-3 cell line (in words)” value is “no cytotoxicity”.

Turning to `O=C1C(=O)N(CC#CCN2CCN(c3ccnc4cc(Cl)ccc34)CC2)c2ccccc21` [Compound 7a, 1-{4-[4-(7-Chloro-quinolin-4-yl)-piperazin-1-yl]-but-2-ynyl}-1H-indole-2,3-dione], the inhibition at 50 µM in the data set with Tritrichomonas foetus came to 98.5%. Further, in data set [1], the cytotoxicity at 72 h, 0.2 µM came to 9%; the cytotoxicity at 72 h, 2 µM was found to be 10.1%; the cytotoxicity at 72 h, 20 µM is -3.2%. In addition, the “Cytotoxicity against PC-3 cell line (in words)” value in data set [2] is reported as “no cytotoxicity; also recorded: minimal toxicity”.
